Source: PubChem BioAssay
Hits are enriched below; roughly 1.9% of the tested compounds scored in any of these assays.
HIF activator: HIF pathway transcriptional activation; 0.32% of 300,000 active; U2OS HRE-luciferase reporter, luminescence; normalized: DMSO 0%, desferrioxamine 100%; activation, % at 7.5 µM (by protocol); AID 1910;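 active means mean activation of at least 10% of the iron chelator positive control signal, with at least half of replicates also reaching 10%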
procasp3 activ: activators of human procaspase-3; P42574; recombinant procaspase-3 D3A, Ac-DEVD-pNA absorbance 405 nm; activation, % at 8.5 µM; 0.11% of 330,000 active; AID 463141;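 active means activation above the mean of all tested compounds plus 3 SD, cut at about 21% in these data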;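 further: 0% = DMSO alone and 100% = DMSO wells spiked with extra 5 µM PC-3 D3A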
Target sequence (P42574 whole entry D9A/D28A/D175A): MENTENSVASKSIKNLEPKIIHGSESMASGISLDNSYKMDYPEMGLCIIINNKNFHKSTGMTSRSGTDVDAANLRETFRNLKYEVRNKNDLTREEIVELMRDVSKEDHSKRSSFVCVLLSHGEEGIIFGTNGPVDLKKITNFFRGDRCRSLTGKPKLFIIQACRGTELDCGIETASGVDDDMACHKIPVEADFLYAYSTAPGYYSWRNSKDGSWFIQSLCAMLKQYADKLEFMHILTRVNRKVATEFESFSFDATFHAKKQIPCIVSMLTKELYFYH
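Technique: 405 nm absorbance of p-nitroaniline, reads at 0 and 120 min; Test system: Procaspase-3 D3A mutant; Incubation: 1 h enzyme-compound preincubation, then 2 h substrate reaction, 25 °C; Repeats: singlicate, each compound tested once; Benchmarks: low control DMSO wells, high control DMSO plus 5 µM PC-3 D3A.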
procasp7 counter: activates human procaspase-7, counter-screen for procaspase-3 activators. recombinant procaspase-7, Ac-DEVD-pNA absorbance 405 nm; D23A/D198A/D206A triple mutant, cannot self-cleave; scale: DMSO 0, 5 µM enzyme 100. activation, % at 8.5 µM. 0.093% of 330,000 active;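 active means percent activation above the screen-wide mean plus 3 SD, cut at about 25% in these data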
Target sequence (P55210 whole entry D23A/D198A/D206A): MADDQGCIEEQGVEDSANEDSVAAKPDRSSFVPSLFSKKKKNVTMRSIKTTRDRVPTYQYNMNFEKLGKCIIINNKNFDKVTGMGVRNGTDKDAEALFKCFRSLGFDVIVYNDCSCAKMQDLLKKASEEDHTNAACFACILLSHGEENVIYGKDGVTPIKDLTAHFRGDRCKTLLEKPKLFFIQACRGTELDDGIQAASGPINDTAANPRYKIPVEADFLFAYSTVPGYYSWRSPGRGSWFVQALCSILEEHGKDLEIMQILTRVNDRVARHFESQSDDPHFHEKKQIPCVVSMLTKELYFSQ
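System: Uncleavable procaspase-7 mutant enzyme; Amount: 2 µM procaspase-7 mutant as dispensed; Schedule: 1 h compound preincubation, 2 h substrate cleavage, 25 °C; Measured by: 405 nm absorbance of p-nitroaniline; Evaluation: percent activation from buffer-corrected 0–120 min absorbance change; Control set: low DMSO alone, high DMSO plus 5 µM PC-7.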
Neddylation inh: cullin neddylation inhibition; TR-FRET cullin neddylation, biochemical; inhibition, % at 25 µM; 0.58% of 360,000 active; AID 651699; in the data active means inhibition above about 36%
FXN GAA850 act: frataxin GAA850 promoter activation; HEK293 lucGAA850 FXN promoter luciferase reporter, 24 h; percent of 10 µM SAHA response; activation, % at 6 µM; 0.56% of 360,000 active; AID 540364;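 active means activation above the average of all compounds screened plus 3 SD, cutoff fixed separately per campaign, cut at about 7.5% in these data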;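 further: 0% = DMSO wells and 100% = 10 µM SAHA wells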
Calb FLC: affects C. albicans growth with fluconazole; 0.57% of 300,000 active; growth inhibition, % (no concentration beside the values); C. albicans CaCi-2 (fluconazole-resistant clinical isolate) + fluconazole, Alamar Blue growth, 48 h;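 active means growth inhibition above about 58% in most replicates, limit read from the data, passing the limit was not always enough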;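 further: all wells also contain fluconazole at 8 µg/ml as a sub-toxic cotreatment; 0% = median of DMSO wells and 100% = median of geldanamycin control wells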
Neddyl conf: confirmation of human cullin neddylation inhibitors | shares compounds with Neddylation inh | TR-FRET cullin neddylation biochemical assay | calls only at 25 µM | 13% of 1,800 active; in the data active means inhibition above about 40%;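 further: neddylation substrate is the cullin 1 ring ligase complex with SKP2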
* hit, by the source's call.

For CCn1c(=O)c(CCC(=O)NCC2CCCO2)c(C)c2c(C)nn(-c3ccccc3)c21 (stereo not drawn) the results were HIF activator 0, procasp3 activ 4, procasp7 counter 2, Neddylation inh 40*, FXN GAA850 act 1, Calb FLC -7 and Neddyl conf inactive.
`S=c1[nH]nc(-c2cc(-c3ccccc3)n[nH]2)n1/N=C/C=C/c1ccco1` gave HIF activator 0, procasp3 activ -14, procasp7 counter -19, Neddylation inh 70*, FXN GAA850 act 2, Calb FLC 7 and Neddyl conf inactive.
For Cc1ccc(N=Nc2c(C)[nH]n(C(N)=S)c2=O)cc1C the results were HIF activator 4, procasp3 activ -2, procasp7 counter 3, Neddylation inh -38, FXN GAA850 act 3 and Calb FLC -10.
Screening Nc1ccccc1C(=O)NNC1=C(C(=O)C(F)(F)F)CCC1 returned HIF activator 4, procasp3 activ 4, procasp7 counter 4, Neddylation inh 13, FXN GAA850 act 2 and Calb FLC -21.
For Cc1cc(/C=N/NC(N)=S)c(C)n1-c1ccc(Cl)cc1 the results were HIF activator 0, procasp3 activ -3, procasp7 counter -17, Neddylation inh -1, FXN GAA850 act 1 and Calb FLC -32.
`S=c1[nH]nc(-c2cc(-c3ccccc3)n[nH]2)n1/N=C/c1c(Cl)cccc1Cl` gave HIF activator 0, procasp3 activ -6, procasp7 counter -12, Neddylation inh 49*, FXN GAA850 act 3, Calb FLC -1 and Neddyl conf inactive.
For CCN(CCC#N)c1ccc(/C=N/Nc2nc(C)cc(=O)[nH]2)c(C)c1 the results were HIF activator 0, procasp3 activ 0, procasp7 counter -5, Neddylation inh 41*, FXN GAA850 act 2, Calb FLC 14 and Neddyl conf inactive.
COc1cccc(/C=N/NC(=O)CSc2ccccc2C)c1OC was read as HIF activator 0, procasp3 activ 0, procasp7 counter 2, Neddylation inh 34, FXN GAA850 act 0 and Calb FLC 22.
Cc1cc(C)c2c(NC(=O)CCl)nn(C)c2n1 was read as HIF activator -2, procasp3 activ 0, procasp7 counter 8, Neddylation inh 40*, FXN GAA850 act 0, Calb FLC 9 and Neddyl conf inactive.
CCOC(=O)c1c(S(=O)(=O)N2CCN(C)CC2)c(C)n(C)c1C was read as HIF activator -1, procasp3 activ 2, procasp7 counter 13, Neddylation inh 0, FXN GAA850 act -1 and Calb FLC 4.
`Cc1c(C)c2ccc(OCC(=O)Nc3ccc(CN4CCOCC4)cc3)cc2oc1=O` gave HIF activator -1, procasp3 activ 2, procasp7 counter 4, Neddylation inh 52*, FXN GAA850 act -1, Calb FLC 2 and Neddyl conf inactive.
For COc1cc(NC(=O)c2cccnc2)c(Cl)cc1NC(=O)c1ccccc1 the results were HIF activator -1, procasp3 activ 7, procasp7 counter 6, Neddylation inh 41*, FXN GAA850 act 1, Calb FLC -1 and Neddyl conf inactive.
For COc1ccc(NC(=O)c2ccc(-c3ccc(C(C)=O)cc3)o2)cn1 the results were procasp3 activ -2, procasp7 counter 10, Neddylation inh 38*, FXN GAA850 act 1 and Neddyl conf inactive.
For CCOC(=O)c1c(NC(=S)Nc2ccccc2)sc2c1CC(C)(C)SC2 the results were HIF activator 0, procasp3 activ -11, procasp7 counter -16, Neddylation inh inactive, FXN GAA850 act 5 and Calb FLC -8.
Screening Cc1cc(C)c(O)c(CN(C)Cc2cc(Cl)cc(Cl)c2O)c1 returned Neddylation inh 38*, FXN GAA850 act 1 and Neddyl conf inactive.
N#Cc1ccccc1NC(=O)c1ccc2c(Cl)c3c(nc2c1)CCCC3 was read as HIF activator 2, procasp3 activ 0, procasp7 counter -11, Neddylation inh -104, FXN GAA850 act 6 and Calb FLC -4.
Cc1cc(-c2ccccc2)c2nncn2n1 was read as HIF activator 0, procasp3 activ 5, procasp7 counter 1, Neddylation inh 40*, FXN GAA850 act 2, Calb FLC 4 and Neddyl conf active.
Cc1cc(=O)[nH]c2nnc(-c3ccc(Cl)cc3)n12 was read as HIF activator 2, procasp3 activ 1, procasp7 counter 4, Neddylation inh 19, FXN GAA850 act 2 and Calb FLC -14.
`COc1ccc(-c2sc3ccc(OC)cc3c2C#CCCO)cc1` gave HIF activator 3, procasp3 activ -6, procasp7 counter -7, Neddylation inh -19, FXN GAA850 act 4 and Calb FLC 3.
`CCc1ccc2oc(-c3ccc(OC)cc3)cc(=Nc3cccc(C(=O)O)c3)c2c1` gave HIF activator -4, procasp3 activ -17, procasp7 counter -18, Neddylation inh 43*, FXN GAA850 act 3, Calb FLC 76 and Neddyl conf inactive.
`CN(CCO)S(=O)(=O)c1ccc2c(c1)C(=NO)c1cc(S(=O)(=O)N(C)CCO)ccc1-2` gave procasp3 activ -1, procasp7 counter 14, Neddylation inh 49*, FXN GAA850 act 0 and Neddyl conf inactive.
Screening O=C(CSCCO)Nc1cccc2ccccc12 returned HIF activator 0, procasp3 activ 0, procasp7 counter -3, Neddylation inh 13, FXN GAA850 act -2 and Calb FLC -7.
For CN(C)S(=O)(=O)N1CCc2ccccc21 the results were HIF activator 0, procasp3 activ -2, procasp7 counter 6, Neddylation inh 2, FXN GAA850 act 1 and Calb FLC 7.
CN1C(=O)C(CC#N)(C2(CC#N)C(=O)N(C)c3ccccc32)c2ccccc21 (stereo not drawn) was read as Neddylation inh 3 and FXN GAA850 act 1.
COc1ccc(C(=O)Nc2ccc(NC(=O)c3ccccc3)cc2)cc1S(=O)(=O)N1CCOCC1 was read as HIF activator 0, procasp3 activ 4, procasp7 counter 1, Neddylation inh 41*, FXN GAA850 act -1, Calb FLC 2 and Neddyl conf inactive.
`N#Cc1c(NC(=O)c2ccccc2)sc2c1CCCCC2` gave HIF activator 0, procasp3 activ 1, procasp7 counter 4, FXN GAA850 act 5 and Calb FLC -2.
